For the first experiment, the target named is T1, OR2T34 (Homo sapiens) (UniProt Q8NGX1).
T1 sequence (whole entry): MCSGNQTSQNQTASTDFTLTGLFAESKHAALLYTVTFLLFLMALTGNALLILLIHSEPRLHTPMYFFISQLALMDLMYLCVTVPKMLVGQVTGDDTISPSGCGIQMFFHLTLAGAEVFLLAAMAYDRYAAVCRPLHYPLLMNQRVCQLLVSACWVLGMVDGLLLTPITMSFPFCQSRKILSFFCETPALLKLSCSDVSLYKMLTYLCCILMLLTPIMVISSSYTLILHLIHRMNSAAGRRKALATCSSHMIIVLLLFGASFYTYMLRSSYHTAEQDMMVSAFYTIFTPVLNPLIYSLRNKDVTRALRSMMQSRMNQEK
The conditions noted are these: stereoisomer not certain. Summed up: (§1)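 Whether a receptor–molecule pair is responsive (active) rests on the original authors' judgment that its measured signal was statistically different from baseline. Pairs without that judgment are non-responsive (inactive). Sources used varied assay methods, commonly transient luciferase assays in mammalian cell lines.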
On to `COC1CC2CC1C1CC(C=O)CC21` (stereo unspecified), for which the “odorant receptor agonist call” value is “inactive”. On the same count and under the same terms, the entry for `COc1ccc(C)cc1` is “inactive”; for `CC(C)(C)C1CCCCC1OCCCCO` (stereo unspecified) it is “inactive”.

With `CC=CC(=O)C1C(C)=CCCC1(C)C` (stereo unspecified), the “odorant receptor agonist call” value was “active”. The same measure, in the same setting: the entry for `CCCCC1CCC(=O)O1` (stereo unspecified) is “inactive”; for `Cc1occc(=O)c1OC(=O)C(C)C` it is “inactive”.

Take `CC1=NC(C)C(C)S1` (stereo unspecified): the “odorant receptor agonist call” value was “inactive”.

In the case of `CCC1OC(C)=C(O)C1=O` (stereo unspecified), the “odorant receptor agonist call” value is “inactive”.

As to `CC(C)=CCCC(C)CC=O` (stereo unspecified), the “odorant receptor agonist call” value was “inactive”. On the same count and under the same terms, under `CC(C)=CCCC(C)=CCO` stands “inactive”; under `CCCCCCC=CCCC=O`, “inactive”; under `CCCC(C)C(=O)OCC` (stereo unspecified), “inactive”. Turning to `CCC1OC(=O)C(O)=C1C` (stereo unspecified), the “odorant receptor agonist call” value is “inactive”. The same measure, in the same setting: under `CC(CC=O)c1ccc(C(C)(C)C)cc1` (stereo unspecified) stands “inactive”; under `CC1=CCC2CC1C2(C)C` (stereo unspecified), “inactive”; under `CC1=C(O)C(=O)C(C)O1` (stereo unspecified), “inactive”. The same measure, in the same setting: the entry for `Cc1cnc(C)c(C)n1` is “inactive”. Same read-out and setting: the entry for `CCCCCC1COCCC1OC(C)=O` (stereo unspecified) is “inactive”; for `CCC(S)C(C)CO` (stereo unspecified) it is “inactive”.

A further experiment has as its target T2, OR2T35 (Homo sapiens) (UniProt Q8NGX2).
T2 sequence (whole entry): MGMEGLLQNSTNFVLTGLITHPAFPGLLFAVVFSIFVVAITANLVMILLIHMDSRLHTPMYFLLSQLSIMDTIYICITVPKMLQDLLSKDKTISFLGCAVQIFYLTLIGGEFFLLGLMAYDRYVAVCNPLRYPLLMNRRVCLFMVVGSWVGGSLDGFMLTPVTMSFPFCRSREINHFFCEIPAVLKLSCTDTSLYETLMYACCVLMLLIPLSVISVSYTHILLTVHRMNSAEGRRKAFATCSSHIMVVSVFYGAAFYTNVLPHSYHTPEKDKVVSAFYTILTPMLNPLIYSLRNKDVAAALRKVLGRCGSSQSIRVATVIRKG
The conditions noted are these: stereoisomer not certain. Summed up: as §1
Turning to `CC(=O)c1c(C)c([N+](=O)[O-])c(C(C)(C)C)c([N+](=O)[O-])c1C`, the “odorant receptor agonist call” value is “inactive”. On the same count and under the same terms, the entry for `CC1CCCCCCCCCCCCC(=O)C1` (stereo unspecified) is “inactive”; for `CCCC(S)CCOC(C)=O` (stereo unspecified) it is “inactive”; for `CC(CO)CS` (stereo unspecified) it is “inactive”. Same read-out and setting: under `CCCCCC(S)C(C)CO` (stereo unspecified) stands “inactive”; under `CC1=C(O)C(=O)OC1C` (stereo unspecified), “inactive”; under `CCCCCC(=O)C(C)C(C)=O` (stereo unspecified), “inactive”.

With `CCCCC(S)C(C)CO` (stereo unspecified), the “odorant receptor agonist call” value is “inactive”. Same read-out and setting: under `CC1=NC(C)C(C)S1` (stereo unspecified) stands “inactive”. Still for that read-out and setting: the entry for `CCC1OC(C)=C(O)C1=O` (stereo unspecified) is “inactive”.

On to `CCCCCCC=CCCC=O`, for which the “odorant receptor agonist call” value is “inactive”. As to `CCC1OC(=O)C(O)=C1C` (stereo unspecified), the “odorant receptor agonist call” value is “inactive”. On the same count and under the same terms, the entry for `CC1=C(O)C(=O)C(C)O1` (stereo unspecified) is “inactive”; for `Cc1cnc(C)c(C)n1` it is “inactive”; for `CCC(S)C(C)CO` (stereo unspecified) it is “inactive”.

The target in the next experiment is T3, OR2T4 (Homo sapiens) (UniProt Q8NH00).
T3 sequence (whole entry): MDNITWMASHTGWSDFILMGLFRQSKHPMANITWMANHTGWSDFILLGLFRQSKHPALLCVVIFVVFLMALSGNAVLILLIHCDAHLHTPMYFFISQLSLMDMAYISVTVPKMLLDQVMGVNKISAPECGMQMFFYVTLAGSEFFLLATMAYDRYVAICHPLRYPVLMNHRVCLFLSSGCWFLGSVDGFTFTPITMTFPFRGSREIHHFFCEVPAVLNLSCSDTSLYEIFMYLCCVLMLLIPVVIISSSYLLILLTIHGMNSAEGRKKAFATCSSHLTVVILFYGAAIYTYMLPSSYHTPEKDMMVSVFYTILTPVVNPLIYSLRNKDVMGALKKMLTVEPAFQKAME
The conditions noted are these: stereoisomer not certain. A digest of the protocol:
as §1
For `CC(=O)c1c(C)c([N+](=O)[O-])c(C(C)(C)C)c([N+](=O)[O-])c1C`, the “odorant receptor agonist call” value was “inactive”. As to `CC1CCCCCCCCCCCCC(=O)C1` (stereo unspecified), the “odorant receptor agonist call” value is “inactive”.

Consider `CCCC(S)CCOC(C)=O` (stereo unspecified), for which the “odorant receptor agonist call” value was “inactive”. Same read-out and setting: the entry for `CC(CO)CS` (stereo unspecified) is “inactive”.

With `CCCCCC(S)C(C)CO` (stereo unspecified), the “odorant receptor agonist call” value is “inactive”. For `CC1=C(O)C(=O)OC1C` (stereo unspecified), the “odorant receptor agonist call” value is “inactive”.

Consider `CCCCCC(=O)C(C)C(C)=O` (stereo unspecified), for which the “odorant receptor agonist call” value is “inactive”. The same measure, in the same setting: the entry for `CCCCC(S)C(C)CO` (stereo unspecified) is “inactive”.

As for `CC1=NC(C)C(C)S1` (stereo unspecified), the “odorant receptor agonist call” value is “inactive”. The same measure, in the same setting: under `CCC1OC(C)=C(O)C1=O` (stereo unspecified) stands “inactive”. On the same count and under the same terms, the entry for `CC(C)=CCCC(C)=CCO` is “inactive”; for `CCCCCCC=CCCC=O` it is “inactive”; for `CCC1OC(=O)C(O)=C1C` (stereo unspecified) it is “inactive”. Same read-out and setting: the entry for `CC1=CCC2CC1C2(C)C` (stereo unspecified) is “active”; for `CC1=C(O)C(=O)C(C)O1` (stereo unspecified) it is “inactive”; for `Cc1cnc(C)c(C)n1` it is “inactive”.

As to `CCC(S)C(C)CO` (stereo unspecified), the “odorant receptor agonist call” value is “inactive”.
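Further: active if original authors judged signal statistically different from baseline.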
